Results published in ChEMBL document CHEMBL2086239, “Synthesis and biological evaluation of combretastatin-amidobenzothiazole conjugates as potential anticancer agents” (Eur J Med Chem, 2012).
Calls of active or inactive are those of the source. No cut-off for these calls is given here.

Assays:
MCF7 [1] = assay: Cytotoxicity against human MCF7 cells at 4 uM after 24 hrs by MTT assay; assay type: functional, cell-based
Method in brief: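 MCF-7 cells grown in DMEM with 10% fetal calf serum, penicillin and streptomycin at 37 °C, 5% CO2. Seeded at 10,000 cells/well, incubated overnight, then treated 24 h at 4 µM. Medium replaced with fresh medium plus MTT dye, incubated 2 h at 37 °C. Absorbance read at 570 nm; O.D. taken as viability versus untreated control.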

HT-29 = assay: Growth inhibition of human HT-29 cells after 48 hrs by SRB assay; assay type: functional
Method in brief: (§1)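 NCI 60-cell-line screen: after preliminary screening, tested at five dose concentrations on 59 human tumour lines covering leukemia, lung, colon, CNS, melanoma, ovarian, renal, prostate and breast.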

SF-295 = assay: Growth inhibition of human SF295 cells after 48 hrs by SRB assay; assay type: functional; settings: SF-295, 48 h
Method in brief: (§2)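 NCI 60-cell-line panel, five-dose testing after preliminary screen; sulforhodamine B protein assay in DMEM with 10% FBS, 37 °C, 5% CO2, 100% humidity. Cells seeded and incubated 24 h before compound addition, then exposed 48 h. Absorbance read at 560 nm; growth percentage relative to control wells; GI50 taken as concentration giving 50% growth inhibition.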

UACC-257 = assay: Growth inhibition of human UACC257 cells after 48 hrs by SRB assay; assay type: functional; method in brief: as §2
MCF7 [2] = assay: Inhibition of microtubule organization in human MCF7 cells at 4 uM after 24 hrs by immunofluorescence analysis; assay type: cell-based
Method in brief: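 MCF-7 cells were grown in DMEM with 10% fetal calf serum and penicillin/streptomycin at 37 °C and 5% CO2. Cells on cover slips were treated for 24 h, then fixed in 4% paraformaldehyde for 20 min. They were permeabilised with 0.2% Triton X-100, held in methanol at 4 °C overnight and blocked with 1% BSA. Staining used anti-α-tubulin (1:100, 2 h RT), FITC secondary and a DAPI/PI mount, with confocal imaging.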

MDA-MB-468 = assay: Growth inhibition of human MDA-MB-468 cells after 48 hrs by SRB assay; assay type: functional; method in brief: as §1
MCF7 [3] = assay: Cytotoxicity against human MCF7 cells after 48 hrs assessed as inhibition of cell growth at 10 uM after 48 hrs by SRB assay relative to control; assay type: functional; settings: MCF7, 48 h, read-out: GI
Method in brief: (§3)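 SRB protein assay in DMEM with 10% FBS at 37 °C, 5% CO2, 100% relative humidity. Cells seeded in 96-well plates, incubated 24 h, then exposed to drug at 10 µM for 48 h and processed per standard protocol. Absorbance read at 560 nm; growth percentage calculated for test wells relative to control wells.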

HCC 2998 = assay: Growth inhibition of human HCC2998 cells after 48 hrs by SRB assay; assay type: functional; method in brief: as §1
MDA-MB-231 = assay: Growth inhibition of human MDA-MB-231 cells after 48 hrs by SRB assay; assay type: functional; settings: MDA-MB-231, 48 h; method in brief: as §1
UO-31 = assay: Growth inhibition of human UO31 cells after 48 hrs by SRB assay; assay type: functional; settings: UO-31, 48 h; method in brief: as §2
THP-1 = assay: Cytotoxicity against human THP1 cells after 48 hrs assessed as inhibition of cell growth at 10 uM after 48 hrs by SRB assay relative to control; assay type: functional; settings: for inhibition of growth at 10 µM: THP-1, 48 h, read-out: GI; method in brief: as §3
SK-MEL-5 = assay: Growth inhibition of human SK-MEL-5 cells after 48 hrs by SRB assay; assay type: functional; settings: SK-MEL-5, 48 h; method in brief: as §2
BT-549 = assay: Growth inhibition of human BT549 cells after 48 hrs by SRB assay; assay type: functional; settings: BT-549, 48 h; method in brief: as §1
K562 = assay: Growth inhibition of human K562 cells after 48 hrs by SRB assay; assay type: functional; settings: K562, 48 h; method in brief: as §1
M14 = assay: Growth inhibition of human M14 cells after 48 hrs by SRB assay; assay type: functional; settings: M14, 48 h; method in brief: as §1
KM12 = assay: Growth inhibition of human KM12 cells after 48 hrs by SRB assay; assay type: functional; settings: KM12, 48 h; method in brief: as §1
HEp-2 = assay: Cytotoxicity against human Hep2 cells after 48 hrs assessed as inhibition of cell growth at 10 uM after 48 hrs by SRB assay relative to control; assay type: functional; settings: for inhibition of growth at 10 µM: HEp-2, 48 h, read-out: GI; method in brief: as §3
MCF7 [4] = assay: Growth inhibition of human MCF7 cells after 48 hrs by SRB assay; assay type: functional; settings: MCF7, 48 h; method in brief: as §1
Malme-3M = assay: Growth inhibition of human MALME-3M cells after 48 hrs by SRB assay; assay type: functional; method in brief: as §1
HOP-92 = assay: Growth inhibition of human HOP92 cells after 48 hrs by SRB assay; assay type: functional; settings: HOP-92, 48 h; method in brief: as §1
MCF7 [5] = assay: Cell cycle arrest in human MCF7 cells assessed as accumulation at S phase at 4 uM after 24 hrs by FACS analysis (reference value: 6.79%); assay type: functional
[6] = target: Mitogen-activated protein kinase; ERK1/ERK2 (Homo sapiens) (UniProt P27361+P28482); assay: Inhibition of nuclear translocation of phosphorylated ERK1/2 in human MCF7 cells at 4 uM after 24 hrs by immunofluorescence assay; assay type: cell-based
Method in brief: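 MCF-7 cells (DMEM, 10% fetal calf serum, 37 °C, 5% CO2) were treated on cover slips for 24 h. They were fixed in 4% paraformaldehyde, permeabilised with 0.2% Triton X-100, held in methanol at 4 °C overnight and blocked with 1% BSA for 60 min. Anti-phospho-ERK antibody (1:100, 2 h RT) was followed by FITC anti-rabbit secondary for 1 h and a DAPI/PI mount. Subcellular pERK localisation was imaged by confocal microscopy.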

NCI-H226 = assay: Growth inhibition of human NCI-H226 cells after 48 hrs by SRB assay; assay type: functional; settings: NCI-H226, 48 h; method in brief: as §1
NCI-H23 = assay: Growth inhibition of human NCI-H23 cells after 48 hrs by SRB assay; assay type: functional; settings: NCI-H23, 48 h; method in brief: as §1
[7] = Inhibition of tubulin polymerization after 30 mins to 1 hr by spectrophotometry
Method in brief: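 This was a kit-based tubulin polymerization assay. Kit tubulin in G-PEM buffer was incubated with compounds, and polymerization was followed as optical density at 340 nm for 30 min to 1 h. Inhibition was read as a decrease in OD. Nocodazole and paclitaxel were run as reference destabilizer and stabilizer.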

IGROV-1 = assay: Growth inhibition of human IGROV1 cells after 48 hrs by SRB assay; assay type: functional; settings: IGROV-1, 48 h; method in brief: as §1
TK-10 = assay: Growth inhibition of human TK10 cells after 48 hrs by SRB assay; assay type: functional; settings: TK-10, 48 h; method in brief: as §2
SK-MEL-28 = assay: Growth inhibition of human SK-MEL-28 cells after 48 hrs by SRB assay; assay type: functional; method in brief: as §2
NCI-H322M = assay: Growth inhibition of human NCI-H322M cells after 48 hrs by SRB assay; assay type: functional; method in brief: as §1
SNB-19 = assay: Growth inhibition of human SNB19 cells after 48 hrs by SRB assay; assay type: functional; method in brief: as §2

Mitogen-activated protein kinase; ERK1/ERK2 (Homo sapiens), sequence (P27361 whole entry, looked up): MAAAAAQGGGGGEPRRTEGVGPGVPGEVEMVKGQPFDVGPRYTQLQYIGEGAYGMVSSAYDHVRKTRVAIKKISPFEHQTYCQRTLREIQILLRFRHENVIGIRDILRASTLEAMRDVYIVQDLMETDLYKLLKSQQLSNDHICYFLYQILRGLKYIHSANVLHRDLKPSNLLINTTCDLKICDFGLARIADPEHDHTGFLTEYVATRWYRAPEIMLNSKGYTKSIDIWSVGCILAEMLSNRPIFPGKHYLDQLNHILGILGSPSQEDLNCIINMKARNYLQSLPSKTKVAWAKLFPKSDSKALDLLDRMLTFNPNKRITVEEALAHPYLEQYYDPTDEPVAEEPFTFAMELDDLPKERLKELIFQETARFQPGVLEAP
Mitogen-activated protein kinase; ERK1/ERK2 (Homo sapiens), sequence (P28482 whole entry, looked up): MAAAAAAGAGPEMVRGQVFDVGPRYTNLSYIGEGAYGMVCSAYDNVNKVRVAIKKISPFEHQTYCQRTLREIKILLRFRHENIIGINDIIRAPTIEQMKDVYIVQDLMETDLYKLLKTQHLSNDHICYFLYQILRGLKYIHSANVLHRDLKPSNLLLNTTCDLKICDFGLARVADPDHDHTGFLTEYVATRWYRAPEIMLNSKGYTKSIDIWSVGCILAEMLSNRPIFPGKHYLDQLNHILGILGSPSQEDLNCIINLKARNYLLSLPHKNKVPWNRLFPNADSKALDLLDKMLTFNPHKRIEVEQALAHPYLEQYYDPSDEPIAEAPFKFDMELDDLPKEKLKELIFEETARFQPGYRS

Row | SMILES | GI50 (HT-29; HT-29, 48 h) [µM] | GI50 (SF-295) [µM] | GI50 (UACC-257; UACC-257, 48 h) [µM] | GI50 (MDA-MB-468; MDA-MB-468, 48 h) [µM] | inhibition of growth at 10 µM (MCF7 [3]) [%] | GI50 (HCC 2998; HCC 2998, 48 h) [µM] | GI50 (MDA-MB-231) [µM] | GI50 (UO-31) [µM] | GI50 (SK-MEL-5) [µM] | GI50 (BT-549) [µM] | GI50 (K562) [µM] | GI50 (M14) [µM] | GI50 (KM12) [µM] | GI50 (MCF7 [4]) [µM] | GI50 (Malme-3M) | GI50 (HOP-92) [µM] | Activity (MCF7 [5]) [%] | GI50 (NCI-H226) [µM] | GI50 (NCI-H23) [µM] | GI50 (IGROV-1) [µM] | other results
1 | COc1ccc(/C=C\c2cc(OC)c(OC)c(OC)c2)cc1OCC(=O)Nc1nc2ccccc2s1 | 3.16 | 0.22 | 11 | 0.1 | 72 | 0.37 | 0.19 | 0.58 | 0.036 | 0.41 | 0.042 | 0.072 | 0.058 | 0.051 | 1.99 µM | 0.039 | 27.48 | 0.27 | 0.11 | 0.21 | Activity (MCF7 [1]): Active; inhibition (MCF7 [2]): Active; growth inhibition (GI) (THP-1): inactive; growth inhibition (GI) (HEp-2): inactive; inhibition [6]: Active; IC50 [7]: 5 µM
2 | COc1ccc(/C=C\c2cc(OC)c(OC)c(OC)c2)cc1OCC(=O)Nc1nc2ccc(OC(F)(F)F)cc2s1 | – | 3.7 | – | 2.3 | 59 | 17.1 | 5.16 | 4.37 | 3.26 | 10.5 | 3.43 | 4.36 | 4.48 | 2.89 | – | 2.74 | 7.51 | 4.3 | 4.39 | 5.64 | GI50 (TK-10): 18.6 µM; GI50 (HT-29): inactive; GI50 (UACC-257): inactive; inhibition of growth at 10 µM (THP-1): 66%; GI50 (SK-MEL-28; SK-MEL-28, 48 h): 4.57 µM; GI50 (NCI-H322M): inactive; inhibition of growth at 10 µM (HEp-2): 78%; GI50 (SNB-19; SNB-19, 48 h): 7.08 µM
3 | COc1ccc(/C=C\c2cc(OC)c(OC)c(OC)c2)cc1OCC(=O)Nc1nc2ccc(C(F)(F)F)cc2s1 | 14.9 | 3.36 | 40 | 2.16 | 62 | 4.23 | 3.38 | 3.59 | 2.84 | 5.23 | 3.3 | 3.58 | 3.14 | 3.16 | inactive | 2.88 | 7.15 | 3.17 | 3.9 | 4.48 | GI50 (TK-10): 7.03 µM; inhibition of growth at 10 µM (THP-1): 29%; GI50 (SK-MEL-28; SK-MEL-28, 48 h): 3 µM; GI50 (NCI-H322M): 5.38 µM; inhibition of growth at 10 µM (HEp-2): 76%; GI50 (SNB-19; SNB-19, 48 h): 5.03 µM
4 | COc1ccc(/C=C\c2cc(OC)c(OC)c(OC)c2)cc1OCC(=O)Nc1ccc2nc(C)sc2c1 | 3.31 | 2.45 | 1.73 | 2.39 | 52 | 6.9 | 5.45 | 2.41 | 1.97 | 3.05 | 2.19 | 3.38 | 3.79 | 0.74 | 2.84 µM | 2.38 | 7.71 | 2.75 | 2.53 | 3.72 | GI50 (TK-10): 4.21 µM; inhibition of growth at 10 µM (THP-1): 59%; GI50 (SK-MEL-28; SK-MEL-28, 48 h): 3.22 µM; GI50 (NCI-H322M): 6.74 µM; inhibition of growth at 10 µM (HEp-2): 40%; GI50 (SNB-19; SNB-19, 48 h): 3.89 µM
5 | COc1ccc(/C=C\c2cc(OC)c(OC)c(OC)c2)cc1OCC(=O)Nc1nc2ccc(F)cc2s1 | 9.63 | 4.29 | 8.69 | 3.68 | 56 | – | 9.34 | 2.56 | 1.76 | 16.7 | 3.62 | 6.82 | 4.78 | 2.3 | 5.22 µM | 5.73 | 13.64 | 5.6 | 4.26 | 4.17 | GI50 (TK-10): 9.89 µM; Activity (MCF7 [1]): Active; GI50 (HCC 2998): inactive; inhibition of growth at 10 µM (THP-1): 54%; GI50 (SK-MEL-28): inactive; GI50 (NCI-H322M): inactive; inhibition of growth at 10 µM (HEp-2): 64%; GI50 (SNB-19): inactive
6 | COc1ccc2nc(NC(=O)COc3cc(/C=C\c4cc(OC)c(OC)c(OC)c4)ccc3OC)sc2c1 | 3.34 | 1.84 | 63 | 2.29 | 53 | 7.34 | 5.4 | 4.31 | 2.68 | 21.2 | 3.6 | 4.33 | 3.12 | 2.88 | inactive | 6.28 | 7.12 | 4.51 | 3.91 | 7 | GI50 (TK-10): 7.54 µM; inhibition of growth at 10 µM (THP-1): 72%; GI50 (SK-MEL-28; SK-MEL-28, 48 h): 4.41 µM; GI50 (NCI-H322M): inactive; inhibition of growth at 10 µM (HEp-2): 71%; GI50 (SNB-19; SNB-19, 48 h): 6.3 µM
7 | COc1ccc(/C=C\c2cc(OC)c(OC)c(OC)c2)cc1O [COMBRETASTATIN A4] | 0.1 | 0.003 | 0.003 | – | 71 | 0.063 | 0.001 | 0.019 | 0.003 | 10 | 0.002 | 0.002 | 0.005 | 0.005 | 0.019 µM | 0.002 | 14.27 | 0.003 | 0.003 | 0.015 | GI50 (TK-10): 0.1 µM; GI50 (MDA-MB-468): inactive; inhibition of growth at 10 µM (THP-1): 87%; GI50 (SK-MEL-28; SK-MEL-28, 48 h): 0.007 µM; GI50 (NCI-H322M): 0.003 µM; inhibition of growth at 10 µM (HEp-2): 64%; GI50 (SNB-19; SNB-19, 48 h): 0.003 µM; inhibition [7]: Active
